Runt-SMMHC FRET: inhibitors of RUNX1 Runt–CBFb-SMMHC binding, primary screen, biochemical, FRET, Cerulean-Runt, Venus-CBFb-SMMHC, uHTS | 220,000 tested, 0.74% active | Cerulean-Runt/Venus-CBFb-SMMHC FRET ratio 530/480, 1 h | inhibition, % at 20 µM | AID 1434, 2008;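 active = mean inhibition across duplicate retests at 20 µM reaching about 50%, limit read from the data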;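 also: 0% = DMSO wells and 100% = wells with excess untagged CBFb-SMMHC; inhibitors lower the FRET ratio by blocking Runt binding to CBFb-SMMHC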
Runt-CBFb FRET: inhibitors of RUNX1 Runt–CBFb binding, primary screen, biochemical, FRET, Cerulean-Runt, Venus-CBFb, uHTS; Cerulean-Runt/Venus-CBFb FRET ratio 530/480, 1 h; inhibition, % at 20 µM; 220,000 tested, 0.46% active; AID 1496, 2009;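 active = inhibition over about 50% at 20 µM in the single-dose screen, limit read from the data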;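 also: 0% = DMSO wells and 100% = excess unlabeled CBFb competitor control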
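Reagent – Venus-CBFb binding partner, 100 nM · Assay system – Cerulean-tagged RUNX1 Runt domain (FRET donor) fusion protein · Input – 100 nM per protein · Incubation – two 1 h room-temperature incubations shielded from light · Measured by – FRET fluorescence · Medium – Tris buffer pH 7.5 with salts and BSA · Benchmarks – unlabeled CBFb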
Hck-Nef inh: inhibitors of Nef-activated human Hck kinase, primary screen, biochemical, Z-Lyte FRET, 384-well, Hck-YEEI. inhibition, % at 20 µM. 220,000 tested, 0.68% active. Recombinant Hck-YEEI plus Nef, Z-Lyte FRET kinase assay. Tyrosine-protein kinase HCK (Homo sapiens), P08631;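 active = Hck-Nef kinase inhibition above about 50%, limit read from the data; inactive = inhibition below that limit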;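 also: 0% = DMSO with Hck plus Nef and 100% = Hck alone without Nef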
Target sequence (P08631 whole entry, looked up): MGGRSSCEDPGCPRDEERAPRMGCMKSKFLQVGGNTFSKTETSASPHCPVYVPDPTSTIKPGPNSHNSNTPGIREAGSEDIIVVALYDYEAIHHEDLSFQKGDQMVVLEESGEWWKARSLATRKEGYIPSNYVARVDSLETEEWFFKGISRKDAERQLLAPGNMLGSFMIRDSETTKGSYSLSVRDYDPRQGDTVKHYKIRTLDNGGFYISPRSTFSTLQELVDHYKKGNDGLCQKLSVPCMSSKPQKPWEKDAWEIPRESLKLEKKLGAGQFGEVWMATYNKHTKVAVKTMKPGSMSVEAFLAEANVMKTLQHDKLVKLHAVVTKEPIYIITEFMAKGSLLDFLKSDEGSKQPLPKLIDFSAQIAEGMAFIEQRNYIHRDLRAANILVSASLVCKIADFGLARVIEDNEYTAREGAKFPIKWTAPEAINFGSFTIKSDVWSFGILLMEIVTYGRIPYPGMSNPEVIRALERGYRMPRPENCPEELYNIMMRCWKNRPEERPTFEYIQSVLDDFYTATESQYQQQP
RanGTP-Imp inh: inhibitors of RanGTP-importin-beta interaction, primary screen, biochemical, FRET, CFP-Ran, YFP-importin-beta, homogeneous | cell-free CFP-Ran/YFP-importin-beta FRET ratio | inhibition, % (no concentration beside the values) | 300,000 tested, 1.1% active | AID 2216, 2009;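 active = more than half of the replicate wells show a fall in the fluorescence ratio signal beyond about 16%, limit read from the data, passing the limit was not always enough; inconclusive = exactly half of the replicate wells pass the set limit; inactive = fewer than half of replicates pass the limit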;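 also: 0% = DMSO wells and 100% = Ran loaded with GDP instead of GTP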
An asterisk follows results filed as active; ? = inconclusive; nt = no result given. Shown are actives, neighbours in structure and some others; about 1.8% of the full set was active somewhere.

SMILES	Runt-SMMHC FRET	Runt-CBFb FRET	Hck-Nef inh	RanGTP-Imp inh
Nc1c(S(=O)(=O)c2ccccc2)c2nc3ccccc3nc2n1CCN1CCOCC1	7	1	19	3
CCC(=O)Nc1c(S(=O)(=O)c2ccc(C)cc2)c2nc3ccccc3nc2n1C(C)c1ccccc1 (stereo unspecified)	75*	37	12	4
CCCCNC(=O)C1c2ccccc2Oc2ccccc21	1	2	16	22*
CC1(C)Cc2nc(N3CCOCC3)c(C#N)cc2CO1	-2	1	-10	-1
CN(C)S(=O)(=O)c1ccc(S(=O)(=O)Nc2ccc3c(c2)oc2ccccc23)cc1	1	-3	0	1
c1ccc(-c2cn3nc(-c4ccccc4)c(-c4ccccc4)nc3n2)cc1	-2	nt	-2	-9
CCc1ccc(OC(=O)c2cncc(Br)c2)cc1	nt	nt	nt	1
N#C/C(=C\c1ccncc1)c1nc2c(s1)CCCC2	87*	22	-14	?
Cc1c2cnn(CC(=O)Nc3c(F)c(F)cc(F)c3F)c(=O)c2c(C)n1Cc1ccccc1F	-11	-9	52*	-2
CCCCN(CCCC)C1=Nc2ccccc2N/C1=C(/C#N)C(=O)OCC	-52	-23	-1	0
Cc1ccc(S(=O)(=O)c2cc(C#N)c(=O)[nH]c2N)cc1	107*	19	2	-2
CCn1c(SCC(=O)NCC2CCCO2)nnc1-c1ccc(Cl)cc1 (stereo unspecified)	-2	-1	-11	26*
Cc1cccc(C(=O)NC2=NCCS2)c1	2	2	76*	4
COc1ccc(N/N=C(\C#N)C(N)=O)cc1	3	1	3	-2
O=C(CN1CCCN(Cc2ccc(F)cc2Cl)C1=O)NC1CCCC1	3	-3	19	3
Cc1cccc2cc(C#N)c(N3CCC(O)CC3)nc12	71*	36	15	29*
Cc1ccc(CCNC(=O)c2nnc(CS(=O)(=O)c3ccccc3)o2)cc1	nt	nt	nt	-8
O=c1[nH]ncc(N/N=C\c2ccncc2)c1Cl	-1	-1	43	1
COc1ccc(-c2cc3ccc(O)cc3oc2=O)cc1	nt	nt	nt	128*
CCc1cc(=O)oc2c(CN3CCCC3)c(O)c(Cl)cc12	146*	99*	102*	?
Cc1cc(=O)oc2c(CN(C)Cc3ccccc3)c(O)ccc12	82*	36	58*	6
O=C(NCc1ccco1)c1c(F)c(F)c(F)c(C(=O)NCc2ccco2)c1F	0	-1	21	1
COc1ccc2cc(C(N)=O)c(=Nc3ccccc3)oc2c1	2	nt	1	2
O=C(COc1ccc2ccccc2c1)Nc1cccc2c1C(=O)NC2=O	-48	-13	60*	1
NC(=O)c1cccc2c3c([nH]c12)CCCC3	4	1	29	85*
SMILES	Runt-SMMHC FRET	Runt-CBFb FRET	Hck-Nef inh	RanGTP-Imp inh
CC(=O)c1c(N2CCN(Cc3ccc4c(c3)OCO4)CC2)nc(=S)n(-c2ccccc2)c1C	1	6	1	1
Cc1ccc(NC(=O)C2C3CCC(O3)C2C(=O)O)c(Br)c1 (stereo unspecified)	nt	nt	nt	5
COCCNC(=S)NCCCNc1nc2cc3c(cc2cc1C#N)OCO3	48	15	70*	87*
COc1cc2ccc(=O)oc2c(O)c1OCC=C(C)C	62*	61*	9	9
Fc1ccc(CNc2nc(-c3ccco3)cc(C(F)(F)F)n2)cc1	-17	6	5	58*
COc1ccc2ccc(=O)oc2c1	0	1	-1	?
Clc1ccc(N2N=C(c3cccs3)CC2c2ccco2)cc1 (stereo unspecified)	91*	nt	22	10
O=c1cc(-c2ccccc2)[nH]n1-c1nc2ccccc2[nH]1	17	12	1	26*
CC(=O)c1c(N2CCN(Cc3ccccc3)CC2)nc(=S)n(Cc2ccccc2)c1C	82*	75*	1	68*
COCCN(C(=O)c1csnn1)C(C(=O)NC1CCCC1)c1ccccc1F (stereo unspecified)	nt	nt	nt	0
CN(C(=O)c1ccc(NC(=O)C2CC=CCC2C(=O)O)cc1)c1ccccc1 (stereo unspecified)	-2	2	7	25*
CC(=Nc1cccc(O)c1)c1sc2ccccc2c1O	15	8	0	29*
C/C(=N\Nc1cc(C)nc(-c2ccccc2O)n1)c1ccccc1O	0	1	15	28*
COC(=O)c1c(N)n(-c2cc(OC)cc(OC)c2)c2nc3ccccc3nc12	nt	nt	16	nt
CC(OC(=O)CN1C(=O)c2ccccc2C1=O)C(=O)N(C)c1ccccc1 (stereo unspecified)	nt	nt	nt	-5
O=C(O)Cn1c2c(c3ccccc31)CCCC2	16	-6	-3	29*
Nc1ccc2c(c1)N=[N+]([O-])c1cc(N)ccc1C2	-3	1	6	32*
COc1ccc2c(c1)C(c1ccc(C)o1)=NNC(c1ccccc1)=N2	-2	4	13	5
CCCNC(=O)Cn1sc2nc(C)cc(C)c2c1=O	60*	14	-43	-4
O=c1cc(CSc2ccc(Cl)cc2)nc(-c2ccccn2)[nH]1	nt	nt	nt	-3
O=C(/C=C/c1ccc(O)c(O)c1)O[C@H](Cc1ccc(O)c(O)c1)C(=O)O	21	42	52*	12
COc1cc(C(=O)NCCNc2nc3c(C)c(C)ccc3cc2C#N)cc(OC)c1OC	nt	nt	nt	2
COc1ccc(Cl)cc1/C=C(\C#N)C(N)=O	nt	nt	34	0
O=C(Nc1cccc(Cl)c1)Nc1nnc(-c2ccncc2)s1	-7	-7	57*	-1
COc1ccc(NC(=O)Cn2cc(C#N)c3ccccc32)cc1	-1	0	23	3
SMILES	Runt-SMMHC FRET	Runt-CBFb FRET	Hck-Nef inh	RanGTP-Imp inh
O=c1oc2ccc3ccccc3c2c2c1SC(C(F)(F)F)C2 (stereo unspecified)	54*	22	3	10
Cn1c(N)c(S(=O)(=O)N2CCN(c3ccccc3Cl)CC2)c(=O)n(C)c1=O	nt	nt	nt	26*
CCCn1c(=N)c(C#N)cc2c(=O)n3ccccc3nc21	76*	32	60*	179*
Cc1cc(C)cc(N(C(=O)c2ccccn2)C(C(=O)NC2CCCCC2)c2ccncc2)c1 (stereo unspecified)	nt	nt	nt	4
Cc1cccc(NC(=O)CSc2nnc(C)c(C)n2)c1	nt	nt	nt	2
Cc1ccnc(NC(=S)NC(=O)/C=C/c2ccco2)c1	0	2	0	-22

Screens deposited in PubChem BioAssay by several laboratories.
